This passage reports IC50, inhibition and Activity results from ChEMBL document CHEMBL1687868, “Bioactive compounds from the fern Lepisorus contortus” (J Nat Prod, 2011).

One data set addresses T1, Aromatase (Homo sapiens, UniProt P11511).
T1 sequence (P11511 whole entry): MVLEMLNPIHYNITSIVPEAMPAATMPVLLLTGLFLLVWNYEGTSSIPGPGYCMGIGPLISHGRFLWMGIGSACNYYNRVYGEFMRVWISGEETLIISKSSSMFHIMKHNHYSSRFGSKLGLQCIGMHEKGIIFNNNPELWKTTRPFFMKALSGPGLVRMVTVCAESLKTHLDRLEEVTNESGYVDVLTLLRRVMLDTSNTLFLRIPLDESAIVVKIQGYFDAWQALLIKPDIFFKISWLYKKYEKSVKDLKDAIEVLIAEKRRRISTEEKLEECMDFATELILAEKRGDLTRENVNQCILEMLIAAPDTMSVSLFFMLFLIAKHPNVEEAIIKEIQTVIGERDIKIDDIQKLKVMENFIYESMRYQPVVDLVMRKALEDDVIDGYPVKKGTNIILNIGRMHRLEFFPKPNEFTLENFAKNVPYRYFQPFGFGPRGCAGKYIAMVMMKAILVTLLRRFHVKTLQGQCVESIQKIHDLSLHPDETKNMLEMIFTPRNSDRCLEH
The data set can be described thus: Inhibition of aromatase preincubated with 2.6 mM NADP+ for 10 mins before substrate addition measured after 30 mins by fluorescence assay. In outline:
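Compounds preincubated 10 min at 37 °C with NADPH-regenerating system (2.6 mM NADP+, 7.6 mM glucose 6-phosphate, G6PDH, MgCl2, albumin; 50 mM K phosphate pH 7.4). CYP19 with 0.4 µM dibenzylfluorescein then added for 30 min at 37 °C. Stopped with 2 N NaOH and held a further 2 h at 37 °C. Fluorescence read at ex 485/em 530. Five concentrations; three independent experiments in duplicate.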

The next data set concerns RAW264.7. The data set can be described thus: Inhibition of NO production in mouse RAW264.7 cells at 20 ug/ml after 30 mins by Griess assay. The class given is functional, cell-based. As to conditions: in the assay text read “after 24 hrs” for “after 30 mins”. The essentials: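 RAW 264.7 cells plated for 24 h. Compound in phenol red-free DMEM added 30 min before LPS (1 µg/mL), then 24 h incubation. Nitrite measured with Griess reagent (1% sulfanilamide, 0.1% N-(1-naphthyl)ethylenediamine in 2.5% H3PO4) at 540 nm, against an NaNO2 standard curve.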
(Griess reagent forms a coloured azo dye with nitrite.)

In data set [1] the target is T2, Prostaglandin G/H synthase 1 (Ovis aries) (UniProt P05979).
T2 sequence (whole entry): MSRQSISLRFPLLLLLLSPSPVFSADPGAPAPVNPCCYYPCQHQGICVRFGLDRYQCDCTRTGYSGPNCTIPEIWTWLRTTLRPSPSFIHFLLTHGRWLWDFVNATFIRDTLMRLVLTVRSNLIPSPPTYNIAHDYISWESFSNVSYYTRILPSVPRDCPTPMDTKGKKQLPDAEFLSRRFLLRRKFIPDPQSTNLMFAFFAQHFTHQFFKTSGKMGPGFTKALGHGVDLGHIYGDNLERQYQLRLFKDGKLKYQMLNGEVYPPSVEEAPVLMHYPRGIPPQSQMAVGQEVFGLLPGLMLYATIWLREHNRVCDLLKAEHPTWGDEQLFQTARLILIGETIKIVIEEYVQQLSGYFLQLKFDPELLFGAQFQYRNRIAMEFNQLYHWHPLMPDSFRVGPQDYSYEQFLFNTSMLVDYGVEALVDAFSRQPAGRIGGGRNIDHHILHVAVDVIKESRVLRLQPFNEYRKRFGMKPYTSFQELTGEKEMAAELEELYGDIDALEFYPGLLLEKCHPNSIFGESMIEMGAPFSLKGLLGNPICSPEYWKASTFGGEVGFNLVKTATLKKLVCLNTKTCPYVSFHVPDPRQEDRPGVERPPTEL
The data set can be described thus: Inhibition of ovine COX1 assessed as PGE2 formation at 10 ug/ml by LC-MS-MS analysis. In outline:
(§1)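 COX-1 (ovine) or COX-2 (human), 0.2 µg, activated in Tris-HCl pH 8.0 with hematin (1 µM final) and L-epinephrine (2 mM final). Test solution preincubated 10 min at 37 °C. Reaction started with arachidonic acid (5 µM final), stopped with HCl after 2 min. d4-PGE2 added as internal standard and PGE2 extracted with […] for LC-MS.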

The target in data set [2] is T3, Prostaglandin G/H synthase 2 (Homo sapiens) (UniProt P35354).
T3 sequence (whole entry): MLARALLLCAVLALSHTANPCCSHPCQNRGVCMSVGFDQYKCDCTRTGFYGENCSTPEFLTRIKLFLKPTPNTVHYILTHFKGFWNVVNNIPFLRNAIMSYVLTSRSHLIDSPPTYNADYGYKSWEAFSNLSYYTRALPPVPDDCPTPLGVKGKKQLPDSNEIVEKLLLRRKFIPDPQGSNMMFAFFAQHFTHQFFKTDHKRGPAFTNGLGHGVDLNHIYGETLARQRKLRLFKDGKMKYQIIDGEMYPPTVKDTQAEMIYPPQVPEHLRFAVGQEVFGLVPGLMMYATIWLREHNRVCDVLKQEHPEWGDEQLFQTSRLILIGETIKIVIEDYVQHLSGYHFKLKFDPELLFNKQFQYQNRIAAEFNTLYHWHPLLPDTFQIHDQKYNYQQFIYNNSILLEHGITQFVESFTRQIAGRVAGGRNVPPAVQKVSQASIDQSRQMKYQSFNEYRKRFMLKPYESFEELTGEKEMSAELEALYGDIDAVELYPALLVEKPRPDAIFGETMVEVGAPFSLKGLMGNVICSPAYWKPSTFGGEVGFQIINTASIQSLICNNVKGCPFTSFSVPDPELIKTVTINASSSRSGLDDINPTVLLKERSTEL
The data set can be described thus: Inhibition of human COX2 assessed as PGE2 formation at 10 ug/ml by LC-MS-MS analysis. In outline: as §1

The nature of data set [3]: Cytotoxicity against mouse Hepa-1c1c7 cells assessed as cell growth inhibition at 20 ug/ml after 72 hrs by sulforhodamine B assay. The class given is cell-based. To be noted: hepa-1c1c7, 72 h. In outline: (§2)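 Cells held in medium with 10% heat-inactivated FBS and penicillin/streptomycin/amphotericin B (Hepa1c1c7 in α-MEM; MCF-7 in MEME plus 10 mg/L insulin). Samples added in triplicate, 37 °C, 5% CO2, 72 h. Cells fixed with cold 20% TCA at 4 °C for 30 min, stained with 0.4% sulforhodamine B, dye dissolved in 10 mM Tris pH 10, OD read at 515 nm. Growth given as % of 10% aqueous DMSO control.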
In general terms: Sulforhodamine B stains cellular protein and so reports cell mass.

In another data set the test system is MCF7. The data set can be described thus: Cytotoxicity against human MCF7 cells assessed as cell growth inhibition at 20 ug/ml after 72 hrs by sulforhodamine B assay. The class given is functional, cell-based. The essentials: as §2

Broadly, the IC50 is the concentration that inhibits the measured activity by half. Read a high IC50 as lower potency.

Activity calls are given as the source filed them. No cut-off for these calls is given here.

Regarding `O=C(/C=C/c1ccc(O)c(O)c1)O[C@H]1[C@H](O)[C@@H](O[C@@H]2OC[C@](O)(CO)[C@H]2O)[C@H](OCCc2ccc(O)cc2)O[C@@H]1CO`, inhibition against Aromatase was half-maximal at 30.7 µM (IC50). Also, the inhibition result (in the data set with RAW264.7; in data set [1]; in data set [2]) was “inactive” in each case. Further, the Activity entry is “Non-toxic” in data set [3] and “Not toxic” in the data set on MCF7.
With `O=c1ccn([C@@H]2O[C@H](CO)[C@@H](O)[C@@H]2O)c(=O)[nH]1` [ARAURIDINE], the inhibition entry (in the data set on RAW264.7; in data set [1]; in data set [2]) was “inactive” each time. Also, the Activity result in data set [3] is “Non-toxic”; in the data set with MCF7, “Not toxic”.
As to `OC[C@H]1O[C@@H](OCCc2ccc(O)c(O)c2)[C@H](O)[C@@H](O)[C@@H]1O`, the inhibition result (in the data set on RAW264.7; in data set [1]; in data set [2]) was “inactive” in each case. The Activity result in data set [3] is “Non-toxic”; in the data set with MCF7, “Not toxic”.
With `O=C(/C=C/c1ccc(O)c(O)c1)OC[C@H]1O[C@@H](OCCc2ccc(O)c(O)c2)[C@H](O)[C@@H](O)[C@@H]1O` [CALCEOLARIOSIDE B], the IC50 against Aromatase stood at 35.3 µM. The inhibition entry (in the data set on RAW264.7; in data set [1]; in data set [2]) was “inactive” in each case. Moreover, the Activity result was “Non-toxic” in data set [3] and “Not toxic” with MCF7.
`O=C(/C=C/c1ccc(O)c(O)c1)O[C@H]1[C@H](O)[C@@H](CO)O[C@@H](OCCc2ccc(O)c(O)c2)[C@@H]1O[C@@H]1OC[C@](O)(CO)[C@H]1O`: the half-maximal inhibitory concentration (IC50) at Aromatase was found to be 26.8 µM. Moreover, the inhibition entry (in the data set with RAW264.7; in data set [1]; in data set [2]) was “inactive” in each case. The Activity entry in data set [3] is “Non-toxic”; in the data set on MCF7, “Not toxic”.
With `COc1c(-c2ccc(O)cc2)oc2cc(O[C@@H]3O[C@H](CO)[C@@H](O)[C@H](O)[C@H]3O)cc(O)c2c1=O`, the inhibition result (with RAW264.7; in data set [1]; in data set [2]) was “inactive” in each case. The Activity entry in data set [3] was “Non-toxic”; in the data set on MCF7 it was “Not toxic”.
In turn, `O=C(/C=C/c1ccc(O)c(O)c1)OC[C@H]1O[C@@H](OCCc2ccc(O)c(O)c2)[C@H](O[C@@H]2OC[C@](O)(CO)[C@H]2O)[C@@H](O)[C@@H]1O` yielded an IC50 against Aromatase of 32.3 µM. Moreover, the inhibition result (with RAW264.7; in data set [1]; in data set [2]) was “inactive” each time. Moreover, the results for the Activity entry (in data set [3]; with MCF7) were “Non-toxic” and “Not toxic”, respectively.
With `COc1cc([C@@H](O)[C@@H](CO)Oc2ccc(/C=C/CO)cc2OC)ccc1O` (relative stereo), the inhibition result (in the data set on RAW264.7; in data set [1]; in data set [2]) was “inactive” in each case. Besides, the Activity result was “Non-toxic” in data set [3] and “Not toxic” in the data set on MCF7.
In the case of `COc1c(-c2ccc(O)c(O)c2)oc2cc(O[C@@H]3O[C@H](CO)[C@@H](O)[C@H](O)[C@H]3O)cc(O)c2c1=O` [TRANSILIN], the inhibition result (in the data set with RAW264.7; in data set [1]; in data set [2]) was “inactive” throughout. Besides, the Activity entry in data set [3] is “Non-toxic”; with MCF7, “Not toxic”.
For the molecule `O=C(/C=C/c1ccc(O)c(O)c1)O[C@H]1[C@H](O)[C@@H](O[C@@H]2OC[C@](O)(CO)[C@H]2O)[C@H](OCCc2ccc(O)c(O)c2)O[C@@H]1CO` [FUCATOSIDE A], the inhibition entry (in the data set on RAW264.7; in data set [1]; in data set [2]) was “inactive” throughout. The Activity result in data set [3] is “Non-toxic”; in the data set on MCF7, “Not toxic”.
For the molecule `O=C(/C=C/c1ccc(O)c(O)c1)O[C@H]1[C@H](O)[C@@H](CO)O[C@@H](OCCc2ccc(O)cc2)[C@@H]1O[C@@H]1OC[C@](O)(CO)[C@H]1O`, the inhibition entry (in the data set on RAW264.7; in data set [1]; in data set [2]) was “inactive” throughout. Besides, the Activity result in data set [3] is “Non-toxic”; with MCF7, “Not toxic”.
For the molecule `COc1c(-c2ccc(O)cc2)oc2cc(O[C@@H]3O[C@H](CO[C@@H]4O[C@@H](C)[C@H](O)[C@@H](O)[C@H]4O)[C@@H](O)[C@H](O)[C@H]3O)cc(O)c2c1=O`, the inhibition result (in the data set with RAW264.7; in data set [1]; in data set [2]) was “inactive” each time. Further, the Activity entry in data set [3] was “Non-toxic”; in the data set on MCF7 it was “Not toxic”.
Take `COc1c(-c2ccc(O)c(O)c2)oc2cc(O[C@@H]3O[C@H](CO[C@@H]4O[C@@H](C)[C@H](O)[C@@H](O)[C@H]4O)[C@@H](O)[C@H](O)[C@H]3O)cc(O)c2c1=O`: the inhibition entry (in the data set on RAW264.7; in data set [1]; in data set [2]) was “inactive” throughout. Also, the values for the Activity entry (in data set [3]; in the data set on MCF7) were “Non-toxic” and “Not toxic”, respectively.
`COc1c(-c2ccc(O)cc2)oc2cc(O[C@@H]3O[C@H](CO[C@@H]4O[C@@H](CO)[C@H](O)[C@H]4O)[C@@H](O)[C@H](O)[C@H]3O)cc(O)c2c1=O`: the inhibition result (in the data set on RAW264.7; in data set [1]; in data set [2]) was “inactive” each time. Also, the results for the Activity result (in data set [3]; with MCF7) were “Non-toxic” and “Not toxic”, respectively.
As to `O=c1c(O[C@@H]2O[C@H](CO)[C@@H](O)[C@H](O)[C@H]2O)c(-c2ccc(O)c(O)c2)oc2cc(O)cc(O)c12` [ISOQUERCETIN], the inhibition entry (in the data set on RAW264.7; in data set [1]; in data set [2]) was “inactive” in each case. Besides, the Activity result in data set [3] was “Non-toxic”; with MCF7 it was “Not toxic”.
